Assay results: ChEMBL document CHEMBL5303300, “EUbOPEN Chemogenomics Library - Multiplex” (2023)
Values joined by “and” are separate entries in the source; they are usually repeats but may differ in a detail not shown here. Equal entries are not always repeated.

System: HEK-293T
Experiment: Multiplex assay against HEK293T
Assay type: toxicity, cell-based
Conditions: human, number of replicates 2
Outline: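 Four dyes were applied at seeding to live cells: Hoechst33342, BioTracker Green Microtubule Cytoskeleton Dye, MitoTracker Red and Annexin V Alexa Fluor 680. Imaging after compound addition used a CQ1 microscope at 37°C and 5% CO2. CellPathfinder machine-learning gating then sorted cells into Hoechst high-intensity objects or normal cells, normal cells into healthy, pyknosed or fragmented nuclei, and pyknosed cells into mitotic or apoptotic, with tubulin, mitochondrial-mass and membrane-permeability phenotypes given as per cents of healthy-nucleus cells.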

[1] = 12 h, 1 µM, compound concentration 1 uM
[2] = 12 h, 10 µM, compound concentration 10 uM
[3] = 24 h, 1 µM, compound concentration 1 uM
[4] = 24 h, 10 µM, compound concentration 10 uM
[5] = 48 h, 1 µM, compound concentration 1 uM
[6] = 48 h, 10 µM, compound concentration 10 uM

COc1ncc(-c2cc(-c3ncc(CN4C[C@@H](C)O[C@@H](C)C4)o3)c3cn[nH]c3c2)cc1NS(C)(=O)=O
Population Apoptotic (%) [1]: 48% and 56% | Population Fragmented Nuclei (%) [1]: 3% and 2% | Population Healthy Nuclei (%) [1]: 86% and 81% | Population Hoechst High Intensity Objects (%) [1]: 10% | Population Membrane Permeable-Phenotype (%) [1]: 4% and 1% | Population Mitochondria Different-Phenotype (%) [1]: 17% and 26% | Population Mitotic Cells (%) [1]: 51% and 43% | Population Normal (%) [1]: 89% | Population Pyknosed Nuclei (%) [1]: 10% and 15% | Population Tubulin-Different-Phenotype (%) [1]: 65% and 71% | Total Cell Count [1]: 695 and 654 | Population Apoptotic (%) [2]: 46% and 58% | Population Fragmented Nuclei (%) [2]: 2% and 3% | Population Healthy Nuclei (%) [2]: 75% and 82% | Population Hoechst High Intensity Objects (%) [2]: 9% | Population Membrane Permeable-Phenotype (%) [2]: 0% and 1% | Population Mitochondria Different-Phenotype (%) [2]: 54% and 51% | Population Mitotic Cells (%) [2]: 53% and 41% | Population Normal (%) [2]: 90% | Population Pyknosed Nuclei (%) [2]: 22% and 14% | Population Tubulin-Different-Phenotype (%) [2]: 88% and 87% | Total Cell Count [2]: 336 and 358 | Population Apoptotic (%) [3]: 40% and 54% | Population Fragmented Nuclei (%) [3]: 7% and 5% | Population Healthy Nuclei (%) [3]: 86% and 83% | Population Hoechst High Intensity Objects (%) [3]: 12% and 10% | Population Membrane Permeable-Phenotype (%) [3]: 2% and 1% | Population Mitochondria Different-Phenotype (%) [3]: 4% and 10% | Population Mitotic Cells (%) [3]: 59% and 45% | Population Normal (%) [3]: 87% and 89% | Population Pyknosed Nuclei (%) [3]: 6% and 10% | Population Tubulin-Different-Phenotype (%) [3]: 37% and 44% | Total Cell Count [3]: 1173 and 987 | Population Apoptotic (%) [4]: 46% and 45% | Population Fragmented Nuclei (%) [4]: 4% | Population Healthy Nuclei (%) [4]: 82% and 76% | Population Hoechst High Intensity Objects (%) [4]: 9% and 10% | Population Membrane Permeable-Phenotype (%) [4]: 1% | Population Mitochondria Different-Phenotype (%) [4]: 41% and 44% | Population Mitotic Cells (%) [4]: 53% and 54% | Population Normal (%) [4]: 90% and 89% | Population Pyknosed Nuclei (%) [4]: 13% and 19% | Population Tubulin-Different-Phenotype (%) [4]: 79% and 86% | Total Cell Count [4]: 379 and 373 | Population Apoptotic (%) [5]: 13% and 26% | Population Fragmented Nuclei (%) [5]: 15% and 9% | Population Healthy Nuclei (%) [5]: 81% and 85% | Population Hoechst High Intensity Objects (%) [5]: 11% | Population Membrane Permeable-Phenotype (%) [5]: 7% and 2% | Population Mitochondria Different-Phenotype (%) [5]: 0% and 2% | Population Mitotic Cells (%) [5]: 86% and 73% | Population Normal (%) [5]: 88% | Population Pyknosed Nuclei (%) [5]: 2% and 4% | Population Tubulin-Different-Phenotype (%) [5]: 22% and 30% | Total Cell Count [5]: 2777 and 1879 | Population Apoptotic (%) [6]: 55% and 40% | Population Fragmented Nuclei (%) [6]: 6% and 4% | Population Healthy Nuclei (%) [6]: 87% and 83% | Population Hoechst High Intensity Objects (%) [6]: 13% and 9% | Population Membrane Permeable-Phenotype (%) [6]: 2% and 3% | Population Mitochondria Different-Phenotype (%) [6]: 18% and 21% | Population Mitotic Cells (%) [6]: 44% and 59% | Population Normal (%) [6]: 86% and 90% | Population Pyknosed Nuclei (%) [6]: 6% and 11% | Population Tubulin-Different-Phenotype (%) [6]: 74% and 82% | Total Cell Count [6]: 527 and 510

C=CC(=O)Nc1ccc2[nH]c(=O)n(C3CCN(Cc4ccc(-c5ccc6c(c5)NC(=O)CO6)cc4)CC3)c2c1 [RL2578]
Population Apoptotic (%) [1]: 38% and 52% | Population Fragmented Nuclei (%) [1]: 3% | Population Healthy Nuclei (%) [1]: 85% | Population Hoechst High Intensity Objects (%) [1]: 8% and 6% | Population Membrane Permeable-Phenotype (%) [1]: 4% and 5% | Population Mitochondria Different-Phenotype (%) [1]: 17% | Population Mitotic Cells (%) [1]: 61% and 47% | Population Normal (%) [1]: 91% and 93% | Population Pyknosed Nuclei (%) [1]: 10% and 11% | Population Tubulin-Different-Phenotype (%) [1]: 66% and 57% | Total Cell Count [1]: 749 and 364 | Population Apoptotic (%) [2]: 39% and 60% | Population Fragmented Nuclei (%) [2]: 2% and 1% | Population Healthy Nuclei (%) [2]: 92% and 89% | Population Hoechst High Intensity Objects (%) [2]: 6% and 10% | Population Membrane Permeable-Phenotype (%) [2]: 10% and 6% | Population Mitochondria Different-Phenotype (%) [2]: 39% | Population Mitotic Cells (%) [2]: 60% and 40% | Population Normal (%) [2]: 93% and 89% | Population Pyknosed Nuclei (%) [2]: 4% and 8% | Population Tubulin-Different-Phenotype (%) [2]: 97% and 96% | Total Cell Count [2]: 579 and 597 | Population Apoptotic (%) [3]: 44% and 59% | Population Fragmented Nuclei (%) [3]: 6% and 4% | Population Healthy Nuclei (%) [3]: 86% and 88% | Population Hoechst High Intensity Objects (%) [3]: 4% | Population Membrane Permeable-Phenotype (%) [3]: 4% and 3% | Population Mitochondria Different-Phenotype (%) [3]: 7% and 9% | Population Mitotic Cells (%) [3]: 56% and 40% | Population Normal (%) [3]: 95% | Population Pyknosed Nuclei (%) [3]: 6% and 7% | Population Tubulin-Different-Phenotype (%) [3]: 42% and 38% | Total Cell Count [3]: 1138 and 534 | Population Apoptotic (%) [4]: 53% and 81% | Population Fragmented Nuclei (%) [4]: 3% and 4% | Population Healthy Nuclei (%) [4]: 93% and 90% | Population Hoechst High Intensity Objects (%) [4]: 8% and 9% | Population Membrane Permeable-Phenotype (%) [4]: 5% and 2% | Population Mitochondria Different-Phenotype (%) [4]: 35% and 46% | Population Mitotic Cells (%) [4]: 46% and 18% | Population Normal (%) [4]: 91% and 90% | Population Pyknosed Nuclei (%) [4]: 2% and 4% | Population Tubulin-Different-Phenotype (%) [4]: 90% and 94% | Total Cell Count [4]: 626 and 621 | Population Apoptotic (%) [5]: 16% and 19% | Population Fragmented Nuclei (%) [5]: 15% and 13% | Population Healthy Nuclei (%) [5]: 81% and 82% | Population Hoechst High Intensity Objects (%) [5]: 8% and 7% | Population Membrane Permeable-Phenotype (%) [5]: 6% and 4% | Population Mitochondria Different-Phenotype (%) [5]: 0% and 2% | Population Mitotic Cells (%) [5]: 83% and 80% | Population Normal (%) [5]: 91% and 92% | Population Pyknosed Nuclei (%) [5]: 2% and 3% | Population Tubulin-Different-Phenotype (%) [5]: 18% and 21% | Total Cell Count [5]: 2736 and 1194 | Population Apoptotic (%) [6]: 32% and 60% | Population Fragmented Nuclei (%) [6]: 11% and 7% | Population Healthy Nuclei (%) [6]: 84% and 86% | Population Hoechst High Intensity Objects (%) [6]: 13% | Population Membrane Permeable-Phenotype (%) [6]: 3% and 1% | Population Mitochondria Different-Phenotype (%) [6]: 15% and 25% | Population Mitotic Cells (%) [6]: 67% and 40% | Population Normal (%) [6]: 86% | Population Pyknosed Nuclei (%) [6]: 4% and 6% | Population Tubulin-Different-Phenotype (%) [6]: 71% and 82% | Total Cell Count [6]: 795 and 718
